Where a name gives a salt, the structure may show the parent alone. Read-outs that look alike come from different tables or passages of the source. Marks after values point to notes of the source that are not given here.
Assays:
[1] = cited from earlier work
[2] = cited from earlier work; remark: listed apart in the source
[3] = biological target: T1, BCRP (Homo sapiens, UniProt Q9UNQ0); assay type: cell-based; conditions: for inhibition of BCRP-mediated prazosin transport: all tested concentrations up to 10 μM; for Permeability Papp,AB of prazosin / Permeability Papp,BA of prazosin / Inhibition (%): MDCK-II-BCRP; for Permeability Papp,AB of prazosin / Permeability Papp,BA of prazosin: prazosin 10 μM, mean ± SD (n=3); for Inhibition (%): prazosin transport
T1 sequence (Q9UNQ0 1-655): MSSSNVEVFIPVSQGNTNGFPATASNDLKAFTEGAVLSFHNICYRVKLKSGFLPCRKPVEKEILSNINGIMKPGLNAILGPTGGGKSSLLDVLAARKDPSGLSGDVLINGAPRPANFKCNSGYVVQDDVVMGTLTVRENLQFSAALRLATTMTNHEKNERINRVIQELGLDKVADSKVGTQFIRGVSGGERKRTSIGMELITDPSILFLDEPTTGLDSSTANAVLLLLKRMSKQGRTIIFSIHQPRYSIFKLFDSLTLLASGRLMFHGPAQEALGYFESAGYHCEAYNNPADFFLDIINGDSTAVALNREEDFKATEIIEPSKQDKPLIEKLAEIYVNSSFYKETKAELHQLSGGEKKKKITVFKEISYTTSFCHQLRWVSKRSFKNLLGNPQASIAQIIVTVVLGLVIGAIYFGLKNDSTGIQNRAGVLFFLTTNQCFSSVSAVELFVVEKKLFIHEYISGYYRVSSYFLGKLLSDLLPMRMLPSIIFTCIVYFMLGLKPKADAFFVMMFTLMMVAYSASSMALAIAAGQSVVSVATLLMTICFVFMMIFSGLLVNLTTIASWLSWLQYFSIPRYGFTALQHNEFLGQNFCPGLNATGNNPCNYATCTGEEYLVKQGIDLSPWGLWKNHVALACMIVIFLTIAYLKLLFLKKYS

[4] = Observed clinical pharmacokinetics after oral sarpogrelate hydrochloride; assay type: in vivo, human
[5] = MTT cytotoxicity assay in MDCK-II-BCRP cells; assay type: cell-based, canine; conditions: dog
[6] = cited from earlier work; remark: listed apart in the source
[7] = high solubility and permeability profile; cited from earlier work
[8] = Metabolic stability of sarpogrelate in human blood; assay type: in vitro ADME; conditions: sarpogrelate 400 nM, 60-minute incubation; data not shown
[9] = Metabolic stability in pooled human liver microsomes for CLint; assay type: in vitro ADME; conditions: for microsomal CLint at 400 nM: human, pooled human liver microsomes
How it was run: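 Preincubated 5 min at 37°C, then incubated with 400 nM substrate up to 60–90 min. Run in duplicate, analysed by LC-MS/MS as % remaining vs time 0. t1/2 from initial log-linear slope; CLint = (0.693/t1/2)×(incubation volume/microsomal protein).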

[10] = test system: CYP2D6; conditions: read-out: CYP2D6 Ki; competitive inhibition type, in vitro; cited from earlier work
[11] = PBPK input parameters predicted, defaulted, optimized or assumed in Simcyp; parameters: species or system human; conditions: Assumed from Reference 21
[12] = MTT cytotoxicity assay in MDCK-II-P-gp cells; assay type: cell-based, canine; conditions: dog
[13] = biological target: P-gp (Homo sapiens, UniProt P08183); assay type: cell-based; conditions: for Permeability Papp,AB of loperamide / Permeability Papp,BA of loperamide / Inhibition (%): MDCK-II-P-gp; for Permeability Papp,AB of loperamide / Permeability Papp,BA of loperamide: loperamide 10 μM, mean ± SD (n=3); for Inhibition (%): loperamide transport
[14] = Metabolic stability of sarpogrelate in human intestinal microsomes; assay type: in vitro ADME; conditions: sarpogrelate 400 nM, 60-minute incubation; data not shown
[15] = test system: CYP2D6; conditions: single coadministration with sarpogrelate hydrochloride 100 mg; cited from earlier work
[16] = test system: CYP2D6; conditions: cited from earlier work
[17] = test system: UGT2B7; conditions: M-1 glucuronidation; cited from earlier work
[18] = test system: UGT1A4; conditions: M-1 glucuronidation; cited from earlier work
[19] = test system: MDCK-II-BCRP cells; experiment: MTT cytotoxicity assay in MDCK-II-BCRP cells; assay type: cell-based, canine; conditions: 1 hour incubation, highest drug concentration tested (10 μM)
[20] = test system: MDCK-II-P-gp cells; experiment: MTT cytotoxicity assay in MDCK-II-P-gp cells; assay type: cell-based, canine; conditions: 1 hour incubation, highest drug concentration tested (10 μM)
[21] = test system: UGT1A9; conditions: M-1 glucuronidation; cited from earlier work
[22] = multiple doses 100 mg tid for 1 day
[23] = observed, single oral 100 mg sarpogrelate hydrochloride, median (range), ref 20
[24] = single oral 100 mg sarpogrelate hydrochloride
[25] = human, MDCK-II-BCRP cell monolayer, probe prazosin (10 µM)
[26] = human, MDCK-II-P-gp cell monolayer, probe loperamide (10 µM)

Sequence of P-gp (P08183 whole entry): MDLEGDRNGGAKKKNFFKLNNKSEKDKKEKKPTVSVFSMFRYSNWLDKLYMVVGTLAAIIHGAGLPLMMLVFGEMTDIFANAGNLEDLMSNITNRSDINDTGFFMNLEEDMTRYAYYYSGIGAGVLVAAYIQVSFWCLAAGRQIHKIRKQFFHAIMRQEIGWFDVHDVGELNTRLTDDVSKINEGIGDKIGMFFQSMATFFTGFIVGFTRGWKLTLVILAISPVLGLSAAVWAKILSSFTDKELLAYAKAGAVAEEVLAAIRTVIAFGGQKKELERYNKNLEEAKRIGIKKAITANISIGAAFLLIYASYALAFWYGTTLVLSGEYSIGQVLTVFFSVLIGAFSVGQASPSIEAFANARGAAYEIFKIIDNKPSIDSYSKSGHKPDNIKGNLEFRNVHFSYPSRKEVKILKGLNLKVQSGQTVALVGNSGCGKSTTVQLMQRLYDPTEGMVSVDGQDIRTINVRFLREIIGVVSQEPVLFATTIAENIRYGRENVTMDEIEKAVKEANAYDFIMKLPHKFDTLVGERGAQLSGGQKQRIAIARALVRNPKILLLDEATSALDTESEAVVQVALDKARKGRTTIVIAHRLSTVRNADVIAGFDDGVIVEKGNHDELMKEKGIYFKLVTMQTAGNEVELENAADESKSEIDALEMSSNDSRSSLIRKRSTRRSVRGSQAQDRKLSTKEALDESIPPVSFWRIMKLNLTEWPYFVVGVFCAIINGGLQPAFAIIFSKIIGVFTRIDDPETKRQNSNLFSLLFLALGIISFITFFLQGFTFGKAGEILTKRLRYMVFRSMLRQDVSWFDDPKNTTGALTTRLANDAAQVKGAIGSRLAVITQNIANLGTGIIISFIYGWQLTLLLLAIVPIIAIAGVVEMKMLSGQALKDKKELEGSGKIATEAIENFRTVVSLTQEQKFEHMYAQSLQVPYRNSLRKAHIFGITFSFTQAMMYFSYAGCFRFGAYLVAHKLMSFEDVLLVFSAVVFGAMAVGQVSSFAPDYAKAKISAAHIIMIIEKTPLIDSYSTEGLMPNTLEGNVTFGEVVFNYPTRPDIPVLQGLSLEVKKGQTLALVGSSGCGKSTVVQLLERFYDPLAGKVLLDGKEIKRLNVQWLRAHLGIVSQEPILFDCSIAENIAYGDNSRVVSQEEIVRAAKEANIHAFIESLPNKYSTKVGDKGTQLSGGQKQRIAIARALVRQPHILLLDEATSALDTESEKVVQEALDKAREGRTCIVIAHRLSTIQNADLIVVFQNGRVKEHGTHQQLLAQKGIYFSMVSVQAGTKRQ

## COc1cccc(CCc2ccccc2OCC(CN(C)C)OC(=O)CCC(=O)O)c1 (racemic) [Sarpogrelate, (R,S)-1-{2-[2-(3-methoxyphenyl)ethyl]-phenoxy}-3-(dimethylamino)-2-propyl hydrogen succinate hydrochloride]
[1]
  plasma protein binding: approximately 95%
[2]; humans, 100 mg oral dose
  Tmax: 0.889 ± 0.651 h
[2]; [22]
  observed values of AUC0–24 h (range across studies): 1,291–1,773 ng h/mL
  observed values of Cmax (range across studies): 466.0 to 781.6 ng/mL
[2]; [23]
  Tmax: 0.67 (0.3–1.5) ^a hours
[2]; observed, single oral 100 mg sarpogrelate hydrochloride, median (range), ref 22
  Tmax: 1.00 (1.0–4.0) ^a hours
[2]; [24]
  observed values of AUC (range across studies): 348.3 to 621.5 ng·h/mL
  observed values of Cmax (range across studies): 343.0 to 635.1 ng/mL
[2]; up to 24 hours after a 100 mg oral dose, humans
  unchanged sarpogrelate in urine or feces: no unchanged sarpogrelate was detected
[3]
  inhibition of BCRP-mediated prazosin transport: did not inhibit
[3]; [25]
  inhibition at 1 h, 0.2 µM: 2.69%
  inhibition at 1 h, 2 µM: 9.62%
  inhibition at 1 h, 10 µM: 0.38%
[4]; Calculated from clinical data
  CLpo (oral systemic clearance): 140 L/h
[5]
  viability at 1 h, 10 µM: > 97%
[6]; PBPK input, reference cell empty, apparently ref www.Chembase.cn
  Log P: 1.12
[6]; ref www.Chembase.cn
  PSA: 85.3
[7]
  biopharmaceutics classification system (BCS) class: Class I
[8]
  formation of M-1 in human blood: not observed
[9]; pH 7.4, CLint for M-1 formation (carboxylesterase-mediated CLint), 400 nM sarpogrelate, HLM 0.1 mg/mL, no cofactor
  microsomal CLint at 400 nM: 32.6 µL/min/mg
[9]; pH 7.5, carboxylesterase and UDPGA-dependent CLint, 400 nM sarpogrelate in HLM with UDPGA
  microsomal CLint at 400 nM: 50 ± 7.89 µL/min/mg
[10]
  Ki: 1240 nM
[11]
  Lag time: 0 h
  fa (fraction absorbed in the gastrointestinal tract): 1.0
[12]
  viability at 1 h, 10 µM: > 97%
[13]; [26]
  inhibition at 1 h: < 10%
  inhibition at 1 h, 0.2 µM: 9.18%
  inhibition at 1 h, 2 µM: 9.72%
  inhibition at 1 h, 10 µM: 9.95%
[14]
  formation of M-1 in human intestinal microsomes: not observed

## COCCc1ccc(OCC(O)CNC(C)C)cc1 (stereo not drawn) [Metoprolol, metoprolol]
[15]
  fold increase of AUCt of metoprolol (observed): 1.53 fold
  fold increase of Cmax of metoprolol (observed): 1.62 fold
[16]
  metabolized fraction by CYP2D6: 0.83

## COc1cccc(CCc2ccccc2OC[C@H](O)CN(C)C)c1 (racemic) [M-1, (R,S)-1-{2-[2-(3-methoxyphenyl)ethyl]-phenoxy}-3-(dimethylamino)-2-propanol]
[1]
  fup (fraction unbound in plasma): 0.03
[2]; [22]
  observed values of AUC0–24 h (range across studies): 246.2 to 267.2 ng·h/mL
[2]; [23]
  Tmax: 1.0 (0.33–1.5) ^a hours
[17]
  CLint by rUGT2B7: 0.32 μL/min/mg protein
[3]; inhibitor 0.2 µM
  Permeability Papp,AB of prazosin: 0.891±0.0355 ×10^−6 cm/s
  Permeability Papp,BA of prazosin: 3.42±0.0237 ×10^−6 cm/s
  Inhibition (%): 0.380%
[3]; inhibitor 2 µM
  Permeability Papp,AB of prazosin: 0.813±0.0547 ×10^−6 cm/s
  Permeability Papp,BA of prazosin: 3.31±0.0467 ×10^−6 cm/s
  Inhibition (%): 0.771%
[3]; inhibitor 10 µM
  Permeability Papp,AB of prazosin: 0.811±0.0111 ×10^−6 cm/s
  Permeability Papp,BA of prazosin: 3.32±0.0139 ×10^−6 cm/s
  Inhibition (%): 0.381%
[3]
  inhibition of BCRP-mediated prazosin transport: did not inhibit
[4]; single oral 100 mg sarpogrelate hydrochloride, observed clinical data
  observed ratio of AUC of M-1 to sarpogrelate: 0.139
[18]
  CLint by rUGT1A4: 0.63 μL/min/mg protein
[19]
  cell viability (MTT assay): > 97%
[9]; 400 nM M-1 in HLM with NADPH generating system
  Additional CLint in HLM (NADPH generating system): 150 μL/min/mg protein
[10]
  Ki: 120 nM
[20]
  cell viability (MTT assay): > 97%
[21]
  CLint by rUGT1A9: 1.30 μL/min/mg protein
[13]; inhibitor 0.2 µM
  Permeability Papp,AB of loperamide: 0.0894±0.0188 ×10^−6 cm/s
  Permeability Papp,BA of loperamide: 1.95±0.0443 ×10^−6 cm/s
  Inhibition (%): 2.00%
[13]; inhibitor 2 µM
  Permeability Papp,AB of loperamide: 0.0822±0.0192 ×10^−6 cm/s
  Permeability Papp,BA of loperamide: 1.84±0.0249 ×10^−6 cm/s
  Inhibition (%): 7.82%
[13]; inhibitor 10 µM
  Permeability Papp,AB of loperamide: 0.104±0.0243 ×10^−6 cm/s
  Permeability Papp,BA of loperamide: 1.95±0.0403 ×10^−6 cm/s
  Inhibition (%): 2.91%
[13]; all tested concentrations up to 10 μM
  inhibition of P-gp-mediated loperamide transport: < 10%

## CNCCCN1c2ccccc2CCc2ccccc21 [Desipramine, desipramine]
[16]
  metabolized fraction by CYP2D6: 0.88

## COc1ccc2c(c1)[C@]13CCCC[C@@H]1[C@H](C2)N(C)CC3 [Dextromethorphan, dextromethorphan]
[16]
  metabolized fraction by CYP2D6: 0.96
